Test results published in ChEMBL document CHEMBL1124776, “Studies on hindered phenols and analogues. 2. 1,3-Benzoxathioles having SRS-A inhibiting activity” (J Med Chem, 1990).
Values after ≈ are worked out from the molar mass of the structure shown.

What was measured:
[1] = species: Rattus norvegicus; test: LPO-lowering activity was estimated by the IC50 value of compound in rat liver microsomal lipid peroxidation; assay type: functional
Outline: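 Rat liver microsomes were reacted with compound plus cysteine (500 μM) and ferrous sulfate (5 μM), following the ferrous sulfate/cysteine method. Lipid peroxide was measured by the thiobarbituric acid method. IC50 (μg/mL) is the concentration giving 50% inhibition of lipid peroxide formation.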

[2] = tested on: superoxide radical (cell-free, no organism); test: The concentration of compound required to inhibit generation of superoxide by 50 percent electrochemically
[3] = species: Cavia porcellus; test: Evaluated for inhibition of the formation and release of SRS-A in isolated guinea pig ileum; assay type: functional
Outline: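 Guinea pig (Hartley, male) lung slices from sensitized animals were preincubated with compound for 15 min, then challenged with albumin antigen. SRS-A formed and released was bioassayed by superfusion over isolated guinea pig ileum. IC50 (μM) came from a least-squares regression of percent inhibition against dose, with 95% confidence limits by Fieller's equation.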

[4] = Rattus norvegicus, Liver, read-out: IC50

Molecule | IC50 [1, 4] [mg/L] | IC50 [3] [µM] | IC50 [1] [mg/L] | Q1/2 [2] [mM]
Cc1c(C)c2c(c(C)c1O)SC(c1ccccc1)O2 (stereo unspecified) | < 0.1 | 6.6 |  | 2.4
VITAMIN E [listing 1 of 2 here] |  |  |  | 4.4
CCCCCCC1Oc2c(C)c(C)c(O)c(C)c2S1 (stereo unspecified) | 0.1 (≈ 0.357 µM) | > 35.6 |  | 1.6
Cc1c(C)c2c(c(C)c1O)SC(C)O2 (stereo unspecified) | < 0.1 | 2.1 |  | 1.6
Cc1c(C)c2c(c(C)c1O)SCO2 | < 0.1 | 2.4 |  | 1.3
Cc1c(C)c2c(c(C)c1O)CCC(C)(C)O2 [APC-100] | < 0.1 |  |  | 2.4
Cc1c(C)c2c(c(C)c1O)SC(CCC(=O)O)O2 (stereo unspecified) | > 1 | > 37.2 |  | 1.8
Cc1cc(C(C)(C)C)c(O)c(C(C)(C)C)c1 [BUTYLATED HYDROXYTOLUENE] |  |  |  | 0.45
Cc1c(C)c2c(c(C)c1O)SC(CCCO)O2 (stereo unspecified) | 0.1 (≈ 0.393 µM) | 1.5 |  | 2.2
CCCCCCCCCCCCCCCCCCCC1Oc2c(C)c(C)c(O)c(C)c2S1 (stereo unspecified) | > 1 |  |  | 1.8
CCCC1Oc2c(C)c(C)c(O)c(C)c2S1 (stereo unspecified) | < 0.1 | 3.8 |  | 1.4
CC(C)(C)c1cc(/C=C2\CCOC2=O)cc(C(C)(C)C)c1O |  | 147 |  | 
CCCCC1Oc2c(C)c(C)c(O)c(C)c2S1 (stereo unspecified) | < 0.1 | 11.9 |  | 1.6
NC1=NN(c2cccc(C(F)(F)F)c2)CC1 [BW-755C] |  | 136 |  | 

Second part, led by results:

IC50 [1, 4] [mg/L] | IC50 [3] [µM] | IC50 [1] [mg/L] | Molecule | Q1/2 [2] [mM]
0.3 (≈ 1.12 µM) | 3.1 |  | Cc1c(C)c2c(c(C)c1O)SC(CCC(N)=O)O2 (stereo unspecified) | 2.3
< 0.1 | 4.5 |  | CCC1Oc2c(C)c(C)c(O)c(C)c2S1 (stereo unspecified) | 1.3
 |  | > 1 | VITAMIN E [listing 2 of 2 here] | 
0.1 (≈ 0.446 µM) | 11.2 |  | CC1Oc2cc(C(C)(C)C)c(O)cc2S1 (stereo unspecified) | 
0.3 (≈ 1.27 µM) |  |  | Cc1c(C)c2c(c(C)c1O)CCC(C)(CO)O2 (stereo unspecified) | 2
> 1 | > 64.8 |  | Oc1ccc2c(c1)SCO2 | 6.2
> 1 |  |  | Cc1c(C)c2c(c(C)c1O)CCC(C)(C(=O)O)O2 (stereo unspecified) [TROLOX] | 1.9
< 0.1 | > 33.9 |  | CCCCCCCC1Oc2c(C)c(C)c(O)c(C)c2S1 (stereo unspecified) | 1.4
